Laboratory results taken from ChEMBL document CHEMBL4257478, “Design, synthesis and evaluation of (R)-3-(7-(methyl(7H-pyrrolo[2,3-d]pyrimidin-4-yl)amino)-5-azaspiro[2.4]heptan-5-yl)-3-oxopropanenitrile as a JAK1-selective inhibitor” (Medchemcomm, 2018).

What was measured:
[1] = target: CYP2C19 (Homo sapiens, UniProt P33261); test: Inhibition of CYP2C19 in human liver microsomes assessed as remaining activity at 10 uM using S-mephenytoin as substrate preincubated for 5 mins followed by addition of NADPH regenerating system and measured after 15 mins by LC-MS/MS analysis relative to control; type: ADME; conditions: probe S-mephenytoin, read-out: Activity
Sequence of CYP2C19 (P33261 whole entry): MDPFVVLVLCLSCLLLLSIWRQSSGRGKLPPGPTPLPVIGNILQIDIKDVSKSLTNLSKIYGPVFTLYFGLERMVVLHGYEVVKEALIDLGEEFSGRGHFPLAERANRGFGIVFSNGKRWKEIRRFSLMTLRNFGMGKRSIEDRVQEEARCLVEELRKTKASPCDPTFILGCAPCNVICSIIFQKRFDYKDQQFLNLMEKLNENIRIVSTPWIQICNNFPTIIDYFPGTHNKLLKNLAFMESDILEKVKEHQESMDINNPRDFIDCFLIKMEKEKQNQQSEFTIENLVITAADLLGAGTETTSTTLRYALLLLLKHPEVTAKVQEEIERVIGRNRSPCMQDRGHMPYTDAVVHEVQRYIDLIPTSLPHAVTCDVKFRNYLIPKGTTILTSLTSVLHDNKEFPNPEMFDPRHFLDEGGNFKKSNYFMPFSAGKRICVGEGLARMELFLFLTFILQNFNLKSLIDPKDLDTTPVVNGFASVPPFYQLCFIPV
Outline: (§1)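 Human liver microsomes (0.25 mg/mL) in 0.1 M phosphate buffer with test article at 0 or 10 μM and substrate cocktail, preincubated 5 min at 37 °C. Cocktail A: phenacetin 50 μM, coumarin 2.5 μM, S-mephenytoin 100 μM, dextromethorphan 5 μM, midazolam 2.5 μM. Cocktail B: bupropion 50 μM, amodiaquine 2.5 μM, tolbutamide 100 μM, chlorzoxazone 50 μM. NADPH system added, then 15 min at 37 °C; acetonitrile quench, LC-MS/MS.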

[2] = target: CYP2C9 (Homo sapiens, UniProt P11712); test: Inhibition of CYP2C9 in human liver microsomes assessed as remaining activity at 10 uM using tolbutamide as substrate preincubated for 5 mins followed by addition of NADPH regenerating system and measured after 15 mins by LC-MS/MS analysis relative to control; type: ADME; conditions: probe tolbutamide, read-out: Activity; outline: as §1
Sequence of CYP2C9 (P11712 whole entry): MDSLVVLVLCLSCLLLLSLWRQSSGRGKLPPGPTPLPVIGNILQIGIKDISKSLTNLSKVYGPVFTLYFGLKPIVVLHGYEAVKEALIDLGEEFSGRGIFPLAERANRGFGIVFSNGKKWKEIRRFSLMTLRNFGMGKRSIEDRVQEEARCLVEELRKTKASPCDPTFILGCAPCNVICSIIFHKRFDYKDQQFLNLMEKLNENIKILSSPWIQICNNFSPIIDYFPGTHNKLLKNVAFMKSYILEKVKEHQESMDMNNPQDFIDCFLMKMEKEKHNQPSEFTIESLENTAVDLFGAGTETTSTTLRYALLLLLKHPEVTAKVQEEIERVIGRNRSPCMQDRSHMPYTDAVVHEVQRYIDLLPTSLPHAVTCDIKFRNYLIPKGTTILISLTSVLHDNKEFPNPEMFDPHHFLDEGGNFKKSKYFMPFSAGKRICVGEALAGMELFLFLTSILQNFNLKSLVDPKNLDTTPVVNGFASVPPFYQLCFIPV

[3] = Metabolic stability in human plasma assessed as parent compound remaining at 10 uM after 30 mins by LC-MS/MS method; type: ADME, cell-free; conditions: read-out: Stability
Outline: (§2)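 Human plasma spiked with test article at 10 μM and incubated at 37 °C for 0, 30 and 120 min. Acetonitrile with chlorpropamide internal standard added, sample centrifuged at 4 °C, supernatant analysed by LC-MS/MS; result given as percent remaining.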

[4] = species: Homo sapiens; test: Selectivity index, ratio of IC50 for human JAK2 to IC50 for human JAK1
Outline: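 Kinase activity assays run as a commercial service at Km ATP; IC50 values fitted from concentration-response data; ratio of JAK2 to JAK1 IC50.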

[5] = Protein binding in human plasma at 10 uM after 4 hrs by rapid equilibrium dialysis method; type: ADME, cell-free; conditions: read-out: PPB (converted)
Outline: (§3)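 Rapid equilibrium dialysis of human or rat plasma dosed at 10 μM against PBS pH 7.4, 4 h at 37 °C. Plasma and buffer aliquots were matrix-matched with blank buffer or plasma, precipitated with acetonitrile containing chlorpropamide internal standard, and analysed by LC-MS/MS. Dexamethasone and warfarin served as positive controls.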

[6] = Metabolic stability in rat plasma assessed as parent compound remaining at 10 uM after 120 mins by LC-MS/MS method; type: ADME, cell-free; conditions: read-out: Stability
Outline: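 Rat plasma spiked with test article at 10 μM and incubated at 37 °C, sampled at 0, 30 and 120 min. Acetonitrile containing chlorpropamide internal standard added, then vortexed and centrifuged at 4 °C; supernatant quantified by LC-MS/MS as % remaining. Procaine and diltiazem served as positive controls.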

[7] = target: T1, CYP2C8 (Homo sapiens, UniProt P10632); test: Inhibition of CYP2C8 in human liver microsomes assessed as remaining activity at 10 uM preincubated for 5 mins followed by addition of NADPH regenerating system and measured after 15 mins by LC-MS/MS analysis relative to control; type: ADME; conditions: read-out: Activity
T1 sequence (P10632 whole entry): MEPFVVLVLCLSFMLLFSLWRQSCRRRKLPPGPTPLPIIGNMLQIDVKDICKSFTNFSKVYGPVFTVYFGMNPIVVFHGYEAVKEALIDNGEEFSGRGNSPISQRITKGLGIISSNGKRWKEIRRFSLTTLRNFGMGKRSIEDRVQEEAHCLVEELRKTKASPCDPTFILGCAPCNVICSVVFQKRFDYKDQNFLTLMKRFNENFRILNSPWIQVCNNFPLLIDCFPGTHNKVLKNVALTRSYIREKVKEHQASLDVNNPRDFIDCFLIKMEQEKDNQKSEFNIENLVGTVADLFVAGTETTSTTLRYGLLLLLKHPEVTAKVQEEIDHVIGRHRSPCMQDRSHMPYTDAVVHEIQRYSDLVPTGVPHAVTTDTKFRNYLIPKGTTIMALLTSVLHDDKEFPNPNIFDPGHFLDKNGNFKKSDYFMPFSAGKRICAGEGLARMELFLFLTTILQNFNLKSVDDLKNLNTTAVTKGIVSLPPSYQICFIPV

[8] = Metabolic stability in human plasma assessed as parent compound remaining at 10 uM after 120 mins by LC-MS/MS method; type: ADME, cell-free; conditions: read-out: Stability; outline: as §2
[9] = Protein binding in rat plasma at 10 uM after 4 hrs by rapid equilibrium dialysis method; type: ADME, cell-free; conditions: read-out: PPB (converted); outline: as §3
[10] = target: T2, CYP2B6 (Homo sapiens, UniProt P20813); test: Inhibition of CYP2B6 in human liver microsomes assessed as remaining activity at 10 uM using bupropion as substrate preincubated for 5 mins followed by addition of NADPH regenerating system and measured after 15 mins by LC-MS/MS analysis relative to control; type: ADME; conditions: probe bupropion, read-out: Activity; outline: as §1
T2 sequence (P20813 whole entry): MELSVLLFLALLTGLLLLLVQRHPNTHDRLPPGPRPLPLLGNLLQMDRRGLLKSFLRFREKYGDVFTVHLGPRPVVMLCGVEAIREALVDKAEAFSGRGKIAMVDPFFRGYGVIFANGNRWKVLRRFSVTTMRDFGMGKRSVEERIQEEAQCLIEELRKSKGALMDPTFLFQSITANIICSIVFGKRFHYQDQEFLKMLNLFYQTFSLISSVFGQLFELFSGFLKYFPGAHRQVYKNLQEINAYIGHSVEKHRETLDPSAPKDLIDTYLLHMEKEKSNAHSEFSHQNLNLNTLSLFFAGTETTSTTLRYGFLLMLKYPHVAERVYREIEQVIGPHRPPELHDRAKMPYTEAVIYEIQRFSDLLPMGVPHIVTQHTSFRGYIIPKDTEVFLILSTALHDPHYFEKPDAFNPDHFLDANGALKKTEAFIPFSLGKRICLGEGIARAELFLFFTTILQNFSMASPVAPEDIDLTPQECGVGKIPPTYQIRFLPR

[11] = Apparent permeability across basolateral to apical side in human Caco2 cells at 25 uM measured every 15 mins for 60 mins by LC-MS/MS method; type: ADME, cell-based; conditions: Caco-2
Outline: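 Caco-2 cells were seeded at 1×10^6 per 12-well transwell and grown 3 weeks. Test article was 25 μM in HBSS transport buffer (10 mM glucose, 4 mM bicarbonate, 1 mM HEPES, pH 7.4), added to the apical or basolateral side. Incubated 60 min at 37 °C with sampling every 15 min; LC-MS/MS read-out.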

[12] = tested on: Rattus norvegicus; test: AUC (0 to infinity) in Sprague-Dawley rat at 5 mg/kg, iv after 0.08 to 24 hrs by LC-MS/MS method; type: ADME, organism-based; parameters: dose 5 mg/kg, time infinity, route intravenous; conditions: in vivo
Outline: (§4)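 Male Sprague Dawley rats, 7-8 weeks old, n=4 per group. IV dose 5 mg/kg free base in 10% ethanol/90% PEG400; oral dose 10 mg/kg as corn oil suspension after 16 h fast. Blood taken 0.08-24 h (IV) or 0.25-24 h (PO). Plasma diluted in acetonitrile with internal standard, analysed by LC-MS/MS, parameters by non-compartmental analysis.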

[13] = tested on: Rattus norvegicus; test: AUC (0 to infinity) in Sprague-Dawley rat at 10 mg/kg, po after 0.25 to 24 hrs by LC-MS/MS method; type: ADME, organism-based; parameters: dose 10 mg/kg, route oral, time infinity; conditions: in vivo; outline: as §4

Row | activity at 0.25 h, 10 µM [1] | activity at 0.25 h, 10 µM [2] | remaining at 0.5 h, 10 µM [3] | Ratio IC50 [4] | fraction unbound at 4 h, 10 µM [5] | remaining at 2 h, 10 µM [6] | activity at 0.25 h, 10 µM [7] | remaining at 2 h, 10 µM [8] | fraction unbound at 4 h, 10 µM [9] | activity at 0.25 h, 10 µM [10] | Papp B→A at 1 h, 25 µM [11] | AUC [12] | AUC [13] | Structure (SMILES)
1 | 55.8% | 50.4% | 96.6% | 10 | 0.126 | > 100% | 66.2% | 98.6% | 0.142 | 92% | 15.7 ×10⁻⁶ cm/s |  |  | CN(c1ncnc2[nH]ccc12)[C@H]1CN(S(=O)(=O)c2cccc(C#N)c2)CC12CC2
2 | 93.8% | 90.7% | > 100% | 25 | 0.556 | > 100% | > 100% | > 100% | 0.505 | > 100% | 25.6 ×10⁻⁶ cm/s |  |  | CCS(=O)(=O)N1C[C@H](N(C)c2ncnc3[nH]ccc23)C2(CC2)C1
3 | 66% | 84.4% | 95% |  | 0.702 | 89.6% | 81% | 98.5% | 0.813 | 91.5% | 18.5 ×10⁻⁶ cm/s | 920 ng·h/mL | 2100 ng·h/mL | CN(c1ncnc2[nH]ccc12)[C@H]1CN(C(=O)CC#N)CC12CC2
